Legend:
[1] = Solubility of the compound in DMSO; type: physicochemical
[2] = target: T1, Glucose-6-phosphatase catalytic subunit 1 (Rattus norvegicus) (UniProt P43428); assay: Inhibition of glucose-6-phosphatase in rat […] cells at MNTD using glucose-6-phosphate as substrate preincubated overnight followed by substrate addition and measured after 40 mins relative to control; type: cell-based
T1 sequence (whole entry): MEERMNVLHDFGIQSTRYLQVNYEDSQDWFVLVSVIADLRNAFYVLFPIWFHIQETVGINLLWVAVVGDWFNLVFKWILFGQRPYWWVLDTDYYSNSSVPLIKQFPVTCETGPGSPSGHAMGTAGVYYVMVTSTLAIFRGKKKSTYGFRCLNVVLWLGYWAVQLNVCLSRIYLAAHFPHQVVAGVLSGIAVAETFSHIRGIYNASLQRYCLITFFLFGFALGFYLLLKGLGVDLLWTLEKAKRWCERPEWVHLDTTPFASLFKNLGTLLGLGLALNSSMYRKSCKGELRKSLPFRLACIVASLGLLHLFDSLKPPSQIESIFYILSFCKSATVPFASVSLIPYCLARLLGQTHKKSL
Outline: (§1)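 H4IIE rat hepatoma cells at 90% confluence treated overnight at maximal nontoxic concentration, 0.1% DMSO vehicle. Lysis in phosphate buffer with 0.05% Triton; lysate incubated with glucose-6-phosphate buffer 40 min at 37 °C. Released glucose read by glucose kit against standard curve, normalized to BCA protein; percent change from vehicle. Means of three experiments in triplicate.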

[3] = target: T2, Glycogen [starch] synthase, liver (Homo sapiens) (UniProt P54840); assay: Activation of insulin-stimulated glycogen synthase in human HepG2 cells at MNTD using [U-14C]UDP glucose as substrate preincubated for 18 hrs followed by insulin stimulation and measured after 15 mins by beta-counting method relative to control; type: cell-based
T2 sequence (whole entry): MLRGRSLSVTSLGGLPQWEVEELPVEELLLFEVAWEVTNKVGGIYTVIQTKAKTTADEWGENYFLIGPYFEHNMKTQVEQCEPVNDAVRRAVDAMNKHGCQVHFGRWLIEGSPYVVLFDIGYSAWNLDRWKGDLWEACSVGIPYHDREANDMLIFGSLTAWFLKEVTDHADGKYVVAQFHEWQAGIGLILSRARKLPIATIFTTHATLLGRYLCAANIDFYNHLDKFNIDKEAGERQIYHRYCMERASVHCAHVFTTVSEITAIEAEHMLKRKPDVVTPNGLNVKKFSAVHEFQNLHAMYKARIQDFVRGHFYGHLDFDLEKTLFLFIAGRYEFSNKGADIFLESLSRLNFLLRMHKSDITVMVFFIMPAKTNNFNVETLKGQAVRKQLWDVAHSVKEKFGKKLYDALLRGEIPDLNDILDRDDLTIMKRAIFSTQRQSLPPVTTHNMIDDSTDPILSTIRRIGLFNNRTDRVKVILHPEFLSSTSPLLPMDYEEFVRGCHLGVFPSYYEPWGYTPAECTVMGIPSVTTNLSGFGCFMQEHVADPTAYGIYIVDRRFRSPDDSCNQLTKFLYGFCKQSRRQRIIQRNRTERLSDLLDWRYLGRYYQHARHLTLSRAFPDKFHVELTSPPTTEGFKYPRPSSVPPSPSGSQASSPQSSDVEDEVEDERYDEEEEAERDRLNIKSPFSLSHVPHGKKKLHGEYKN

[4] = target: RAC-alpha serine/threonine-protein kinase (Rattus norvegicus) (UniProt P47196); assay: Activation of Akt in rat […] cells assessed as increase in ratio of phosphorylated Akt to total AKt level at MNTD after 18 hrs by Western blot analysis relative to control; type: cell-based
Chain of RAC-alpha serine/threonine-protein kinase (Rattus norvegicus) (P47196 whole entry): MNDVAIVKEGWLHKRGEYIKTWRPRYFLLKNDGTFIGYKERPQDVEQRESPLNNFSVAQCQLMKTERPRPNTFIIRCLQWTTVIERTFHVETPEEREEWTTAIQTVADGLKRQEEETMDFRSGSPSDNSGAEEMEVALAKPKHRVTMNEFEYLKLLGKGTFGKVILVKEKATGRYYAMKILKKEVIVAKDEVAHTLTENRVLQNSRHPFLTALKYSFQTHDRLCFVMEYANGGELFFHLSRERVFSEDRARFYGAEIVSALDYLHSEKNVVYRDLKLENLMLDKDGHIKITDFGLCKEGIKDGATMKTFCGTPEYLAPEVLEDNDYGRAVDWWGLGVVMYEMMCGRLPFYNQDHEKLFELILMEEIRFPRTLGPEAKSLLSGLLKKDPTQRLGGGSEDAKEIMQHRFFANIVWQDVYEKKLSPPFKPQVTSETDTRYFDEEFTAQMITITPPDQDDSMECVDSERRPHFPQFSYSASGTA
Outline: (§2)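 Confluent H4IIE rat hepatoma cells (DMEM, 10% FBS) or HepG2 human hepatoma cells (DMEM/F12, 10% FBS) exposed 18 h to samples at maximal nontoxic concentration, 0.1% DMSO vehicle; RIPA lysates, 40 μg protein by SDS-PAGE, nitrocellulose blotting, 5% milk block. Antibodies against p-Akt Thr308/Akt, p-AMPKα Thr172/AMPK, p-GSK-3 Ser9/GSK-3, HRP secondary, ECL detection. Phospho/total ratio relative to DMSO; three independent passages.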

[5] = species on record: Rattus norvegicus; assay: Activation of AMPK in rat […] cells assessed as increase AMPK phosphorylation at MNTD after 18 hrs by Western blot analysis relative to control; type: cell-based; outline: as §2
[6] = target: T3, Glycogen synthase kinase-3 (Homo sapiens) (UniProt P49840+P49841); assay: Activation of GSK3 phosphorylation in human HepG2 cells at MNTD after 18 hrs by Western blot analysis relative to control; type: cell-based; outline: as §2
T3 sequence (P49840 whole entry, looked up): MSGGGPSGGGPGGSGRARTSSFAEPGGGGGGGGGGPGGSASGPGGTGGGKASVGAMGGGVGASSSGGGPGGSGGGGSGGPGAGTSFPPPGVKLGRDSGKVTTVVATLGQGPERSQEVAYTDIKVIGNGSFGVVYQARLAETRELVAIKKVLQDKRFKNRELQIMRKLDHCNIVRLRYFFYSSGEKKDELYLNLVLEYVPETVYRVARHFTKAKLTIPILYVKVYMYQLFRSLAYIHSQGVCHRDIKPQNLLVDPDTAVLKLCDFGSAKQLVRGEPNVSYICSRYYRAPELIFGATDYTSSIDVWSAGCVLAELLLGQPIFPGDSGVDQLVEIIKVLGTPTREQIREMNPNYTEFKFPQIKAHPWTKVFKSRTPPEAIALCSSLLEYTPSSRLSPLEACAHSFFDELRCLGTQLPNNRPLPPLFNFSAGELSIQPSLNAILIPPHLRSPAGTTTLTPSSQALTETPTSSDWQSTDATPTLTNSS
T3 sequence (P49841 whole entry, looked up): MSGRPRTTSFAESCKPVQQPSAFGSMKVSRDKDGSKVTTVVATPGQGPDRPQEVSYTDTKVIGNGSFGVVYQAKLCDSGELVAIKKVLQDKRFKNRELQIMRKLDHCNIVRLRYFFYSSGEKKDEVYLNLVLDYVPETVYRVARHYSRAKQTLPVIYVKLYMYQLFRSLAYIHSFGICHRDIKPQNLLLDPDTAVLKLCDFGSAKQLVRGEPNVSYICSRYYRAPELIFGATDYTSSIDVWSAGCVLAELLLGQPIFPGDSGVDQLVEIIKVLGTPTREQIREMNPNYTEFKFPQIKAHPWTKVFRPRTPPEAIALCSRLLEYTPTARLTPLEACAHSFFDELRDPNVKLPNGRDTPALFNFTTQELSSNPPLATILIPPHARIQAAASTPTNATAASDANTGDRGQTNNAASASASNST

[7] = target: T3, Glycogen synthase kinase-3 (Homo sapiens); assay: Activation of GSK3 in human HepG2 cells assessed as increase in ratio of phosphorylated GSK3 to total GSK3 level at MNTD after 18 hrs by Western blot analysis relative to control; type: cell-based; outline: as §2
[8] = target: T4, Glucose-6-phosphatase catalytic subunit 1 (Rattus norvegicus, UniProt P43428); assay: Inhibition of glucose-6-phosphatase in rat H42E cells using glucose-6-phosphate as substrate preincubated overnight followed by substrate addition and measured after 40 mins; type: cell-based; outline: as §1
T4 sequence (P43428 whole entry): T1 sequence (whole entry)

[9] = target: T5, Glycogen [starch] synthase, liver (Homo sapiens, UniProt P54840); assay: Activation of insulin-stimulated glycogen synthase in human HepG2 cells using [U-14C]UDP glucose as substrate preincubated for 18 hrs followed by insulin stimulation and measured after 15 mins by beta-counting method; type: cell-based
T5 sequence (P54840 whole entry): T2 sequence (whole entry)

Row | SMILES | solubility [1] | inhibition [2] [%] | fold change (FC) [3] | fold change (FC) [4] | fold change (FC) [5] | fold change (FC) [6] | fold change (FC) [7] | IC50 [8] [µM] | EC50 [9] [µM]
1 | CC[C@H](CC[C@@H](C)[C@H]1CC[C@H]2[C@@H]3CC=C4C[C@@H](O)CC[C@]4(C)[C@H]3CC[C@]12C)C(C)C [BETA-SITOSTEROL] | Insoluble | – | – | – | – | – | – | – | –
2 | CC[C@H](/C=C/[C@@H](C)[C@H]1CC[C@H]2[C@@H]3CC=C4C[C@@H](O)CC[C@]4(C)[C@H]3CC[C@]12C)C(C)C [STIGMASTEROL] | Insoluble | – | – | – | – | – | – | – | –
3 | C[C@H]1[C@H](C)CC[C@]2(C(=O)O)CC[C@]3(C)C(=CC[C@@H]4[C@@]5(C)CC[C@H](O)C(C)(C)[C@@H]5CC[C@]43C)[C@H]12 | – | 18 to 32 | 1.5 to 3.5 | 2.2 to 4.8 | 2.2 to 3.5 | 2 | – | – | –
4 | COc1cc(/C=C/C(=O)O[C@H]2[C@H](O)C[C@]3(C)[C@H]4CC=C5[C@H]6[C@](C(=O)O)(CC[C@@H](C)[C@@]6(C)O)CC[C@@]5(C)[C@]4(C)CC[C@H]3C2(C)C)ccc1O | – | 18 to 32 | 1.5 to 3.5 | 2.2 to 4.8 | 2.2 to 3.5 | – | 1.8 | – | –
5 | NC(=O)c1ncn([C@@H]2O[C@H](CO)[C@@H](O)[C@H]2O)c1N | – | – | – | – | – | 2 | – | – | –
6 | COc1cc(/C=C/C(=O)O[C@H]2[C@H](OC(C)=O)C[C@]3(C)[C@H]4CC=C5[C@H]6[C@](C(=O)O)(CC[C@@H](C)[C@@]6(C)O)CC[C@@]5(C)[C@]4(C)CC[C@H]3C2(C)C)ccc1O | – | 18 to 32 | 1.5 to 3.5 | 2.2 to 4.8 | 2.2 to 3.5 | 2 | – | 4.8 | 4.1

From ChEMBL document CHEMBL4411265, “Bioactive Pentacyclic Triterpenes from the Root Bark Extract of Myrianthus arboreus, a Species Used Traditionally to Treat Type-2 Diabetes” (J Nat Prod, 2018)
